According to ChEMBL document CHEMBL5649170, “Sustained microglial depletion with CSF1R inhibitor impairs parenchymal plaque development in an Alzheimer's disease model” (Nat Commun, 2019):
Activity calls are given as the source filed them. The rule behind the calls is not given here.

Tests used:
[1] = Drug concentration in wildtype mouse brain at 600 ppm administered as rodent chow starting from 1.5 months and measured after 5 months; type: ADME, tissue-based; conditions: route po, time 3.5 months, read-out: Ct
Summary of the method: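 WT or 5xFAD mice were fed PLX3397 in AIN-76A chow at 600 ppm or 75 ppm from 1.5 to 5 months of age. Terminal brain and plasma drug concentrations were determined at study end.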

[2] = molecular target: Mitogen-activated protein kinase kinase kinase kinase 5 (Homo sapiens, UniProt Q9Y4K4); experiment: Inhibition of MAP4K5 (unknown origin)
Mus musculus [3] = experiment: Antialzheimer activity in 5XFAD mouse assessed as number of Thio-S positive plaques per FOV in thalamus at 1200 ppm administered as rodent chow starting from 1.5 months and measured after 4 months by Thio-S staining based confocal microscopic analysis (reference value: 139 to 224); type: functional; conditions: route po, time 2.5 months, 1825 h
[4] = molecular target: Death-associated protein kinase 3 (Homo sapiens, UniProt O43293); experiment: Inhibition of DAPK3 (unknown origin)
[5] = Ratio of drug concentration in 5XFAD mouse brain to plasma at 1200 ppm administered as rodent chow for 180 days; type: ADME, cell-free; conditions: brain and plasma, route po, time 180 day, read-out: BPR
Mus musculus [6] = experiment: Prevention of Tmem119 gene upregulation in 5XFAD mouse hippocampus at 1200 ppm administered as rodent chow starting from 1.5 months and measured after 7 months by Nanostring analysis; type: functional, tissue-based; conditions: route po, time 5.5 months
[7] = molecular target: Ribosomal protein S6 kinase alpha-1 (Homo sapiens, UniProt Q15418); experiment: Inhibition of RPS6KA1 (unknown origin)
[8] = molecular target: Fibroblast growth factor receptor 2 (Homo sapiens, UniProt P21802); experiment: Inhibition of FGFR2 (unknown origin)
[9] = Prevention of Nrg3 gene downregulation in 5XFAD mouse hippocampus assessed as percent change in Reads Per kilo base per Million mapped reads at 1200 ppm administered as rodent chow starting from 1.5 months and measured after 7 months by RNA-Seq analysis (reference value: 52.623 to 75.016 %); type: functional; conditions: route po, time 5.5 months, 4015 h
[10] = molecular target: Serine/threonine-protein kinase Nek1 (Homo sapiens, UniProt Q96PY6); experiment: Inhibition of NEK1 (unknown origin)
[11] = molecular target: Homeodomain-interacting protein kinase 1 (Homo sapiens, UniProt Q86Z02); experiment: Inhibition of HIPK1 (unknown origin)
Mus musculus [12] = experiment: Antialzheimer activity in 5XFAD mouse assessed as number of Iba positive cells per FOV in retro spinal cortex at 1200 ppm administered as rodent chow starting from 1.5 months and measured after 4 months (reference value: 210 to 529); type: functional; conditions: route po, time 2.5 months, 1825 h
[13] = molecular target: T1, Macrophage colony-stimulating factor 1 receptor (Mus musculus) (UniProt P09581); experiment: In vivo inhibition of CSF1R in wildtype mouse assessed as number of S100bteta positive cells per FOV in […] cortex at 1200 ppm administered as rodent chow for 10 to 24 weeks by immunolabelling based confocal microscopic analysis (reference value: 296 to 337); type: functional; conditions: route po, time 10-24 weeks
T1 sequence (whole entry): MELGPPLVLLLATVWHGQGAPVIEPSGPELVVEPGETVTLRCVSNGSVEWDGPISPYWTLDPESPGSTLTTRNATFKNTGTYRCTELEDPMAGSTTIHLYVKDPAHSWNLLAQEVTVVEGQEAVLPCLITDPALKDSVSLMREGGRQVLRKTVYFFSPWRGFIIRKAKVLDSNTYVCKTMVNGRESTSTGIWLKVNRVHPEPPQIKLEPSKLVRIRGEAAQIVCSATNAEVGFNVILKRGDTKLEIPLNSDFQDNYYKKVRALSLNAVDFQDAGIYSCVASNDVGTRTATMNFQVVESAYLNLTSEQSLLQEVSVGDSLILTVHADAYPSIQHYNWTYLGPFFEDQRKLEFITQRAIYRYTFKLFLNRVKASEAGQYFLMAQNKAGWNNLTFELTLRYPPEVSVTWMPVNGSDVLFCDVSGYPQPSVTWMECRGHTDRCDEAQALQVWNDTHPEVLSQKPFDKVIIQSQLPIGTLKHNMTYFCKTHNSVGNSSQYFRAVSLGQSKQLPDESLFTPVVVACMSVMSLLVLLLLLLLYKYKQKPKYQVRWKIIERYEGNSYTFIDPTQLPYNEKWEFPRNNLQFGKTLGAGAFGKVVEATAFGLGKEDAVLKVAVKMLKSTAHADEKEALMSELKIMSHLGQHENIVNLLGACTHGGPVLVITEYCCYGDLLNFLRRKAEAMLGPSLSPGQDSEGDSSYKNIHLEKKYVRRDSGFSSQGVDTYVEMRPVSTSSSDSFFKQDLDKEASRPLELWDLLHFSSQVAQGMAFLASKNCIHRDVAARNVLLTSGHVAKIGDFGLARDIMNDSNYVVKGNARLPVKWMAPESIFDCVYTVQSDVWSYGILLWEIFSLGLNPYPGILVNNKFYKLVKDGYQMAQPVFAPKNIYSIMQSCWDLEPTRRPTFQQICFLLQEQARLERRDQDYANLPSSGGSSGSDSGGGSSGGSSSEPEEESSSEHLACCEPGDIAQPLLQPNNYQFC

Ephrin type-B receptor 4 = Ephrin type-B receptor 4 (Homo sapiens, UniProt P54760); experiment: Inhibition of EPHB4 (unknown origin)
[14] = Effect on Kcnq3 gene expression in wildtype mouse hippocampus assessed as percent change in Reads Per kilo base per Million mapped reads at 1200 ppm administered as rodent chow starting from 1.5 months and measured after 7 months by RNA-Seq analysis (reference value: 77.761 to 119.973 %); type: functional; conditions: route po, time 5.5 months, 4015 h
[15] = Prevention of Dync1i1 gene downregulation in 5XFAD mouse hippocampus assessed as percent change in Reads Per kilo base per Million mapped reads at 1200 ppm administered as rodent chow starting from 1.5 months and measured after 7 months by RNA-Seq analysis (reference value: 65.184 to 88.242 %); type: functional; conditions: route po, time 5.5 months, 4015 h
[16] = molecular target: Protein kinase C eta type (Homo sapiens, UniProt P24723); experiment: Inhibition of PRKCH (unknown origin)
[17] = Effect on Cx3cr1 gene expression in 5XFAD mouse thalamus at 1200 ppm administered as rodent chow starting from 1.5 months and measured after 7 months by RNA-Seq analysis (reference value: 15.006 to 17.756 RPKM); type: functional; conditions: route po, time 5.5 months, 4015 h
[18] = Effect on Siglech gene expression in 5XFAD mouse hippocampus at 1200 ppm administered as rodent chow starting from 1.5 months and measured after 7 months by RNA-Seq analysis (reference value: 5.386 to 6.928 RPKM); type: functional; conditions: route po, time 5.5 months, 4015 h
Mus musculus [19] = experiment: Antialzheimer activity in wildtype mouse assessed as number of Iba positive cells per FOV in […] cortex at 1200 ppm administered as rodent chow starting from 1.5 months and measured after 7 months (reference value: 322 to 632); type: functional; conditions: route po, time 5.5 months, 4015 h
[20] = molecular target: T1, Macrophage colony-stimulating factor 1 receptor (Mus musculus); experiment: In vivo inhibition of CSF1R in wildtype mouse assessed as number of Iba1 positive cells per FOV in somatosensory cortex at 1200 ppm administered as rodent chow starting from 1.5 months to 4 months followed by compound removal and measured after 1 months by immunolabelling based confocal microscopic analysis (reference value: 304 to 351); type: functional; conditions: route po, time 2.5 months
[21] = Effect on Siglech gene expression in wild type mouse cortex at 1200 ppm administered as rodent chow starting from 1.5 months and measured after 7 months by RNA-Seq analysis (reference value: 3.777 to 4.267 RPKM); type: functional; conditions: route po, time 5.5 months, 4015 h

Serine/threonine-protein kinase Nek1, sequence (Q96PY6 whole entry): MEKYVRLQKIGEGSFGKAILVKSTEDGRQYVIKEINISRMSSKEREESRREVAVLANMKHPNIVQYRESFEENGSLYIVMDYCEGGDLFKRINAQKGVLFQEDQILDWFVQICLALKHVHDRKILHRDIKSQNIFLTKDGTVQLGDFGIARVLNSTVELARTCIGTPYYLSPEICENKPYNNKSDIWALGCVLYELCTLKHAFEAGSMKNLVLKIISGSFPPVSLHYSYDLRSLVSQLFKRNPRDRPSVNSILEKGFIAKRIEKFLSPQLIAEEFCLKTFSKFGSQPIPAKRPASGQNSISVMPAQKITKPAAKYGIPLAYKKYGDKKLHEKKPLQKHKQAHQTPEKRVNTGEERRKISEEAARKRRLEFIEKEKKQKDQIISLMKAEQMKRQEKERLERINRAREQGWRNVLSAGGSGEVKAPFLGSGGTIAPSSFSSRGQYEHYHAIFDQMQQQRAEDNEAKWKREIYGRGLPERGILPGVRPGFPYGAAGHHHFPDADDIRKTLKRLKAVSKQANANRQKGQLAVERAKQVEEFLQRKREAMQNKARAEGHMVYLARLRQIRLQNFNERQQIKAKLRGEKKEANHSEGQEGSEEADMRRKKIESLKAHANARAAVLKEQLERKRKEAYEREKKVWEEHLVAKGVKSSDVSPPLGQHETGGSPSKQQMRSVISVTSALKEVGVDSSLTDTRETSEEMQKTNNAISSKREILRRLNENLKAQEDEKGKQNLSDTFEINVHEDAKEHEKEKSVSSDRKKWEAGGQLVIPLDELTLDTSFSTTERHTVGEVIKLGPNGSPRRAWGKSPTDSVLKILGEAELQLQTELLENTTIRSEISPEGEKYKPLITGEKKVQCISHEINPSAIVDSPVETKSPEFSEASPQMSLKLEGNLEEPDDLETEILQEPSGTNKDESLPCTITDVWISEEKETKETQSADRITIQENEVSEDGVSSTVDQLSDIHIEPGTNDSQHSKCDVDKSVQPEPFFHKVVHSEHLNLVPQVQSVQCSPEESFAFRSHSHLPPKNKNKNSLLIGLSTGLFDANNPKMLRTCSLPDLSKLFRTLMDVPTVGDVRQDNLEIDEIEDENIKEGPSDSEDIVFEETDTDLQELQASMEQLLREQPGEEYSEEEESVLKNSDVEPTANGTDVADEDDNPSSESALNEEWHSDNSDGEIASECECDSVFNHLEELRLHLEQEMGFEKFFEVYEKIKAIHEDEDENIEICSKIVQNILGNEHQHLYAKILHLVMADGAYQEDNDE
Homeodomain-interacting protein kinase 1, sequence (Q86Z02 whole entry): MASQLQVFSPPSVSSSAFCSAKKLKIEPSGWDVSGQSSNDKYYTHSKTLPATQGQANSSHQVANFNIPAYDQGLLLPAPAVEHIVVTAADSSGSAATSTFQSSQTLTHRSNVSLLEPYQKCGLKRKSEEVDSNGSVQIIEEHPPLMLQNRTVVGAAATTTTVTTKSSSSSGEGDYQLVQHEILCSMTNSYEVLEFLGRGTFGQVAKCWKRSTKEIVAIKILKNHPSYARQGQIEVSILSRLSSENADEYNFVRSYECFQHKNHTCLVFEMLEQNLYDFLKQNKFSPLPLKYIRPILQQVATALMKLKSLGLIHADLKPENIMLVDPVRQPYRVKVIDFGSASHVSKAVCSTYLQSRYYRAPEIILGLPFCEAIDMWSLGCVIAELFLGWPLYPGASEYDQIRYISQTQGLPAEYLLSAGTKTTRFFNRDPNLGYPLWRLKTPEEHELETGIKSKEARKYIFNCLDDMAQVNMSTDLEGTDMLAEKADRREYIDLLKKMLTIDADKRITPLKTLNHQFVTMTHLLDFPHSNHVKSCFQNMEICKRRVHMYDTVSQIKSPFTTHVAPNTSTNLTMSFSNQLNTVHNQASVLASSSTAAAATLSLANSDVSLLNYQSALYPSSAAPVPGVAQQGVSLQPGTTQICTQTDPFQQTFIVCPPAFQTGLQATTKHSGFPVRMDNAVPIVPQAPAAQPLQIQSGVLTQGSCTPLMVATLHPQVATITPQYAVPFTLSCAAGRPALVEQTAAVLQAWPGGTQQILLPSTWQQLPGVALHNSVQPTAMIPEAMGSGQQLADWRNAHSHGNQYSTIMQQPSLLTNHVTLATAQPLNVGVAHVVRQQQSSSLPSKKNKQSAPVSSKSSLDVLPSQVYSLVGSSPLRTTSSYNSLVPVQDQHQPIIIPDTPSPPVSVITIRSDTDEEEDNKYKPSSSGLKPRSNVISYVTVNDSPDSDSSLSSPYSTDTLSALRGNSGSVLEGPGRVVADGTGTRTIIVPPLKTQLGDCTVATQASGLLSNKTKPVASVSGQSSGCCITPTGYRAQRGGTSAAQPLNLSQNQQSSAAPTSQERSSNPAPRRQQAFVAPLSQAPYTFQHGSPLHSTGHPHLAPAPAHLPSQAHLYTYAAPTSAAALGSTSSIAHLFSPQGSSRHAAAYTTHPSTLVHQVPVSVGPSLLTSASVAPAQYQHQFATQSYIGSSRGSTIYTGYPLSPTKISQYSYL
Mitogen-activated protein kinase kinase kinase kinase 5, sequence (Q9Y4K4 whole entry): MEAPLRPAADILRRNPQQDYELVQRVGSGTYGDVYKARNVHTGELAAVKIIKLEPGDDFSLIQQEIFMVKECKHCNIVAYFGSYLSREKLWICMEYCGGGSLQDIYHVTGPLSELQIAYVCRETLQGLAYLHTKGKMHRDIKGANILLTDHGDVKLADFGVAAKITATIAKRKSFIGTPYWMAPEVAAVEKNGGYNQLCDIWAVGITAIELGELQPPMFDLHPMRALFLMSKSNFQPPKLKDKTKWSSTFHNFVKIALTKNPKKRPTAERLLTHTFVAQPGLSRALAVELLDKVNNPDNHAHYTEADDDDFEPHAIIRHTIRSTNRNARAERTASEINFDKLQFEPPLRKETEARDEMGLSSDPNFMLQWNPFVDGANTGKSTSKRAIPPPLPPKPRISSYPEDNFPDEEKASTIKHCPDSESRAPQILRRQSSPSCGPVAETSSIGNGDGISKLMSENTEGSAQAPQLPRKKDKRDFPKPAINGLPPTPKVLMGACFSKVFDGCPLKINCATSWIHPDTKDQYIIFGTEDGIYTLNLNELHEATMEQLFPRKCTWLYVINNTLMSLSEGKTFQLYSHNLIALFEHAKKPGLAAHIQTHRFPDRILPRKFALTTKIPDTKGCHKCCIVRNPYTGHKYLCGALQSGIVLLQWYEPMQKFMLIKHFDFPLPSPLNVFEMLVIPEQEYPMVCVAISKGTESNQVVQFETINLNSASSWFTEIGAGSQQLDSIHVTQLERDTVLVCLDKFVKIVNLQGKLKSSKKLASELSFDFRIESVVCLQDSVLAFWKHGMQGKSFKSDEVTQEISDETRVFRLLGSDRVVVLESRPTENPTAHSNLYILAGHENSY
Ribosomal protein S6 kinase alpha-1, sequence (Q15418 whole entry): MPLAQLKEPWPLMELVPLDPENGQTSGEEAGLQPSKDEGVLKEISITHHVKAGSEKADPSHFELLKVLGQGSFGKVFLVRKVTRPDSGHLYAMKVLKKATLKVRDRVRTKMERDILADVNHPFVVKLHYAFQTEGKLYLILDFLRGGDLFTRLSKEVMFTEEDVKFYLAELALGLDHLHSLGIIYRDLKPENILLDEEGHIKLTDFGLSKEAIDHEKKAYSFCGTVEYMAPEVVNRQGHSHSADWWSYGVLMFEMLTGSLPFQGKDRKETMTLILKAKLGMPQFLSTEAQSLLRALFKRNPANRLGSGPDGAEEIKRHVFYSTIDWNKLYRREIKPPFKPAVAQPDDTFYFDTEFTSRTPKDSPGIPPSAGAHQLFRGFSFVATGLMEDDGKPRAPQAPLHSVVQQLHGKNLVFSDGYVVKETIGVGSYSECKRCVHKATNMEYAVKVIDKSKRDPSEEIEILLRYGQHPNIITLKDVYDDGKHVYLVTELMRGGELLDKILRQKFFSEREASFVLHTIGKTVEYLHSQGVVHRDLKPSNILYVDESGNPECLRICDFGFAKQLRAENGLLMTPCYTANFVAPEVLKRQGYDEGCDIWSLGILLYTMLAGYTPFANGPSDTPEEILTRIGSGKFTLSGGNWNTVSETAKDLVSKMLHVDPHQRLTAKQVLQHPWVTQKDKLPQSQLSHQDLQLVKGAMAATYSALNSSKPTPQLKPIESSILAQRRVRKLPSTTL
Death-associated protein kinase 3, sequence (O43293 whole entry): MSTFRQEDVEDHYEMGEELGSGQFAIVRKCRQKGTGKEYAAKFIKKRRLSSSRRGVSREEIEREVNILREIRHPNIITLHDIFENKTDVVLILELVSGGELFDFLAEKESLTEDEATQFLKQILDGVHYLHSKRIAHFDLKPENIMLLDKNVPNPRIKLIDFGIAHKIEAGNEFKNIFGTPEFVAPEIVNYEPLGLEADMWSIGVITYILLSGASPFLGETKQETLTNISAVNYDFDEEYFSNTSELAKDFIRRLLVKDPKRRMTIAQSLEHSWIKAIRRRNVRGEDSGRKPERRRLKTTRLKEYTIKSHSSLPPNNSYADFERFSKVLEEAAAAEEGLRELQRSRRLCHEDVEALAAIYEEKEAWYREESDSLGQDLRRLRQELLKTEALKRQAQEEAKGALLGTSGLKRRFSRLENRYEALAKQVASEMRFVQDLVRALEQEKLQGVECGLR

Question: With `FC(F)(F)c1ccc(CNc2ccc(Cc3c[nH]c4ncc(Cl)cc34)cn2)cn1` [PEXIDARTINIB] as the compound, how does the concentration at 2555 h [1] read?
Answer: Its concentration at 2555 h is 5 µM.

Question: Which IC50 [2] does the source give for `COc1ncc(F)cc1CNc1ccc(Cc2c[nH]c3ncc(C)cc23)c(F)n1` [PLX-5622] here?
Answer: The IC50 was over 1 µM.

Question: What about the Activity (Mus musculus [3]) of the same compound?
Answer: The Activity was 76.

Question: What about the IC50 [4] of the same compound?
Answer: The IC50 was over 1 µM.

Question: What about the Kp at 4320 h [5] of the same compound?
Answer: The Kp at 4320 h was 0.26.

Question: And the Activity (Mus musculus [6])?
Answer: Its Activity is “Active”.

Question: What about the IC50 [7] of the same compound?
Answer: Its IC50 is over 1 µM.

Question: And the IC50 [8]?
Answer: The IC50 was over 1 µM.

Question: What about the Activity [9] of the same compound?
Answer: Its Activity is 86.32%.

Question: And the IC50 [10]?
Answer: Its IC50 is over 1 µM.

Question: What about the IC50 [11] of the same compound?
Answer: Its IC50 is over 1 µM.

Question: What about the Activity (Mus musculus [12]) of the same compound?
Answer: Its Activity is 0.

Question: And the Activity [13]?
Answer: Its Activity is 269.

Question: And the IC50 (Ephrin type-B receptor 4)?
Answer: Its IC50 is over 1 µM.

Question: And the Activity [14]?
Answer: The Activity was 52.407%.

Question: What about the Activity [15] of the same compound?
Answer: Its Activity is 89.818%.

Question: What about the IC50 [16] of the same compound?
Answer: The IC50 was over 1 µM.

Question: What about the Activity [17] of the same compound?
Answer: The Activity was 0.179 RPKM.

Question: And the Activity [18]?
Answer: The Activity was 0.195 RPKM.

Question: What about the Activity (Mus musculus [19]) of the same compound?
Answer: The Activity was 0.

Question: And the Activity [20]?
Answer: Its Activity is 108.

Question: What about the Activity [21] of the same compound?
Answer: The Activity was 0 RPKM.
